Test results: ChEMBL document CHEMBL1137811, “Four new bromotryptamine derivatives from the marine bryozoan Flustra foliacea” (J Nat Prod, 2002)
Activity calls are given as the source filed them.

Assays:
Format in all cases: cell-based
Details in all cases: Oocyte
[1] = target: Potassium voltage-gated channel subfamily A member 1 (Rattus norvegicus) (UniProt P10499); experiment: Blockade of voltage-activated rat Kv1.1 potassium channel expressed in Xenopus laevis oocytes assessed as effect on evoked current upto 10 uM by two-electrode voltage clamp method
Potassium voltage-gated channel subfamily A member 1 (Rattus norvegicus), sequence (P10499 whole entry): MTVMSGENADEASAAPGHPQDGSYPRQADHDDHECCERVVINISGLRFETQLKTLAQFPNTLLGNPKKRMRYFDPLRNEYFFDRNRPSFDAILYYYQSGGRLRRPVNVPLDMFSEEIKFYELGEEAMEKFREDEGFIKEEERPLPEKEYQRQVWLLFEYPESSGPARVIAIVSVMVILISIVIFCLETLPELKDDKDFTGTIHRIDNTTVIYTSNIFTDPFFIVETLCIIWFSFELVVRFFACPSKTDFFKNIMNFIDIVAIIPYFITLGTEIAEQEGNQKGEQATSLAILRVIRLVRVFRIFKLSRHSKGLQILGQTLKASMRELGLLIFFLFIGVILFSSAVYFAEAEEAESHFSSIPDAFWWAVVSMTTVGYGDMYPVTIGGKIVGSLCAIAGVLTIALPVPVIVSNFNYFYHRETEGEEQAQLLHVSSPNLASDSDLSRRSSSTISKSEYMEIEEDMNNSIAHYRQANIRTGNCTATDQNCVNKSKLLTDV
Summary of the method: (§1)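 Channels expressed in Xenopus laevis oocytes from injected cRNA (rat Kv1.1, rat Kv1.4 or rat brain type II Na channel), incubated 1-5 days. Vitelline membrane removed. Two-electrode voltage clamp, whole-cell currents; 2 M KCl electrodes, 0.6-1.0 MΩ. Filtered 1 kHz, sampled 4 kHz, P/n leak subtraction. Bath: frog Ringer's, pH 7.2. Compounds from DMSO stock, final up to 10 μM in bath; DMSO-only control.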

[2] = target: Potassium voltage-gated channel subfamily A member 4 (Rattus norvegicus) (UniProt P15385); experiment: Blockade of voltage-activated rat Kv1.4 potassium channel expressed in Xenopus laevis oocytes assessed as effect on evoked current upto 10 uM by two-electrode voltage clamp method; summary of the method: as §1
Potassium voltage-gated channel subfamily A member 4 (Rattus norvegicus), sequence (P15385 whole entry): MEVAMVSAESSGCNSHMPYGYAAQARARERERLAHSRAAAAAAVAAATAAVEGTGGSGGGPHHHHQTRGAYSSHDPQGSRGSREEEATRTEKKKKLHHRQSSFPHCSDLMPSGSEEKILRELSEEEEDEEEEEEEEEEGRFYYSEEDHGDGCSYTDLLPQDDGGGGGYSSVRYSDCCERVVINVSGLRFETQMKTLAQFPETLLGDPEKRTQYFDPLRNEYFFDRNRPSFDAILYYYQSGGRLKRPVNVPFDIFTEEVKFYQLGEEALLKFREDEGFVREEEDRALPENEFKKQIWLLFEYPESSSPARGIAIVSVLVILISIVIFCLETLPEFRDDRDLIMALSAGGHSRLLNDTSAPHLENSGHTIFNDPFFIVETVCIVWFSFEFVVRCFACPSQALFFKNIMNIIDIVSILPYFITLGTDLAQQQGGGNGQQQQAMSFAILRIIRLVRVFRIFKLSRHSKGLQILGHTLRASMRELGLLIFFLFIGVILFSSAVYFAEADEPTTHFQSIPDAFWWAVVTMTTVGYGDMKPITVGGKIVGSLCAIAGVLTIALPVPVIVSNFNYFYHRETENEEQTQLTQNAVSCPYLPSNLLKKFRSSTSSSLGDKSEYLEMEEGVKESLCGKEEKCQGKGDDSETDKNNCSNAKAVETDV

[3] = target: Sodium channel protein type 2 subunit alpha (Rattus norvegicus) (UniProt P04775); experiment: Blockade of voltage-activated rat brain Nav1.2 sodium channel type 2 channel expressed in Xenopus laevis oocytes assessed as effect on evoked current by two-electrode voltage clamp method; summary of the method: as §1
Sodium channel protein type 2 subunit alpha (Rattus norvegicus), sequence (P04775 whole entry, looked up): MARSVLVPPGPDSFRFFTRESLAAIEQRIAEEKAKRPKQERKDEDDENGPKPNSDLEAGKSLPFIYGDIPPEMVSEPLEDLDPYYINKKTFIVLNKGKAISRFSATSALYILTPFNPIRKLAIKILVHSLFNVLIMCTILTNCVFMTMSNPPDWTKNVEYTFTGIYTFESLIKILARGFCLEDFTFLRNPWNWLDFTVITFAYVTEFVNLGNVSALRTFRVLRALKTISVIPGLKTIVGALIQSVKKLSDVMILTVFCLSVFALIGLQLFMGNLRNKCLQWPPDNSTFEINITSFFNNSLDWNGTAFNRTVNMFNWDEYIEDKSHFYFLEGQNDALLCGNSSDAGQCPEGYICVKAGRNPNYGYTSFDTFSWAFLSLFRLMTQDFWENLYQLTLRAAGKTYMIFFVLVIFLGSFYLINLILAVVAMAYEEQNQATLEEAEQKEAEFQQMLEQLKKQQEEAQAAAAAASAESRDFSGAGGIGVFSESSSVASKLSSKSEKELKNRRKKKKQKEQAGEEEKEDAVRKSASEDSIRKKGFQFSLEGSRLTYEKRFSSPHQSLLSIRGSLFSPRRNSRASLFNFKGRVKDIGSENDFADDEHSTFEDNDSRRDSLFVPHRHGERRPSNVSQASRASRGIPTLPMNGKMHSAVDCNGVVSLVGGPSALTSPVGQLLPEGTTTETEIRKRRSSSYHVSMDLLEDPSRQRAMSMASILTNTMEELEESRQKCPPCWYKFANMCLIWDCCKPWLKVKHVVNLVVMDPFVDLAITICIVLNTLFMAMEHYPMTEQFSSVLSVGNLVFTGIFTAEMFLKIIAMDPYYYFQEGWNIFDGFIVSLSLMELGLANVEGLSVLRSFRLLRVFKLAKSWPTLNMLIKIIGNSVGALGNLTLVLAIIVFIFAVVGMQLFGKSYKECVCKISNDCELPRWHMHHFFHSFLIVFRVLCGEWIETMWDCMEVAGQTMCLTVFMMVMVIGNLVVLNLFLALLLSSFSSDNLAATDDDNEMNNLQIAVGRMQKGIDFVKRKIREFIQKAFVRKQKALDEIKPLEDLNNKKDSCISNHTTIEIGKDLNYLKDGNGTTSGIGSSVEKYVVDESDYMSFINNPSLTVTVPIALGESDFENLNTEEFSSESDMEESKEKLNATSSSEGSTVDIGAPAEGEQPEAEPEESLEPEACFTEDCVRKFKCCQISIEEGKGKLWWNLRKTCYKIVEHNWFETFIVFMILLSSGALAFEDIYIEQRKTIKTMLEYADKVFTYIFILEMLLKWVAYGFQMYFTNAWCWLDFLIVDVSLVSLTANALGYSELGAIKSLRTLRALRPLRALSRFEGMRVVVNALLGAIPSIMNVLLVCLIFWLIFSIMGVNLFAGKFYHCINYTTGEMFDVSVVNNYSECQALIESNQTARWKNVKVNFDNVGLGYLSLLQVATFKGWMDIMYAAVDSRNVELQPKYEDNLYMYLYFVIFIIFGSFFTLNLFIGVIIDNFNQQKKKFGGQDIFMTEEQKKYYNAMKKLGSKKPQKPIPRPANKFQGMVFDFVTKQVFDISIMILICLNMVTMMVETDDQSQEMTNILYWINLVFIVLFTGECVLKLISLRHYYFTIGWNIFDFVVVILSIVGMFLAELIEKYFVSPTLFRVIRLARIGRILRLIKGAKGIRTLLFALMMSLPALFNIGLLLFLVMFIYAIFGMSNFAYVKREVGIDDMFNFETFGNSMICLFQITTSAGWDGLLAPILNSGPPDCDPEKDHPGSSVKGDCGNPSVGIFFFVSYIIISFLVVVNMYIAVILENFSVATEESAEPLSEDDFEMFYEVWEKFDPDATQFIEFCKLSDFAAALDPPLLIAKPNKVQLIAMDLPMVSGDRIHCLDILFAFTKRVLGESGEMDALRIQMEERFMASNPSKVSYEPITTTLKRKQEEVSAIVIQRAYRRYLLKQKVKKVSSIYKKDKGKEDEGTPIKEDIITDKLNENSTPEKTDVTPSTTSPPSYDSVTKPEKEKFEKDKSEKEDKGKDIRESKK

Measured: Activity

C=CC(C)(C)[C@@]12CCN(C)C1=Nc1cc(Br)ccc12
inactive: all assays above

C=CC(C)(C)[C@@]12CCN(C)[C@@H]1Nc1cc(Br)ccc12
inactive: all assays above

C=CC(C)(C)c1[nH]c2cc(Br)ccc2c1CCNC
inactive: all assays above

C=CC(C)(C)[C@@]12CCN(C)[C@@H]1N(CC=C(C)C)c1cc(Br)ccc12
inactive: all assays above
